Hits are enriched below; roughly 2.6% of the tested compounds scored in any of these assays.
SENP8 block-1 = blocks the human protease SENP8 | Q96LD8 | purified SENP8, Z-RLRGG-aminoluciferin cleavage, luminescence | inhibition, % at 10 µM | 330,000 compounds, 1.2% hits | AID 2540; in the data active = inhibition above about 50%
Target sequence (Q96LD8 whole entry, looked up): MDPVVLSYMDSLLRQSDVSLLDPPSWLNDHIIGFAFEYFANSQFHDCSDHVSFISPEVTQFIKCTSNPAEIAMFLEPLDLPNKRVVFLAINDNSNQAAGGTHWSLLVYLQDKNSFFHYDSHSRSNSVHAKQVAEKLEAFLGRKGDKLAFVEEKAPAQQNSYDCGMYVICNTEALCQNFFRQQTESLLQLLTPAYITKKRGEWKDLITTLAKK
SENP1 inh = inhibitors of human SENP1 SUMO protease catalytic domain | Q9P0U3 | recombinant SENP1 catalytic domain, CyPet-SUMO1-YPet FRET cleavage | inhibition, % at 10 µM | 360,000 compounds, 0.21% hits | AID 624204;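 active = inhibition at least 30% at 10 µM, raw YFP signal under a set limit, fluorescence ratio 0.5 to 1.5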;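 note: 0% = enzyme with DMSO and 100% = no enzyme wells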
Target sequence (Q9P0U3 419-644 limits assumed): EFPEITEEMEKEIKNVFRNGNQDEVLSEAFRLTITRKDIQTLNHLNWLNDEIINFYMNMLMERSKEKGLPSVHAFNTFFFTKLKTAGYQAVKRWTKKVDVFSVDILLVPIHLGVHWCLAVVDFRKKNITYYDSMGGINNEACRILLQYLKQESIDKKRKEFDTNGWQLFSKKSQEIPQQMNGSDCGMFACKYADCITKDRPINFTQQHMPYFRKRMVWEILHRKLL
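Controls: no-enzyme wells low, DMSO-plus-enzyme wells high control. Test system: human recombinant His6-tagged SENP1 catalytic domain enzyme. Reagent: SFCypet-SUMO1-SFYpet FRET protein substrate, 25 nM final. Doses: one dose per compound, 10 µM, 0.5% DMSO. Detection: FRET, CFP and YFP emission. Timing: 50 min reaction at room temperature.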
SENP7 block = inhibitors of human SENP7 protease | Q9BQF6 | recombinant SENP7, Z-RLRGG-aminoluciferin luminescence, 40 min | inhibition, % at 5 µM | 330,000 compounds, 1.5% hits | AID 434973;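 active = inhibition above about 50% at the single test dose, limit read from the data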;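 note: plate controls were DMSO with enzyme for no effect and no enzyme buffer wells for full effect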
SENP6 block = inhibitors of human SENP6 protease. Q9GZR1. Recombinant SENP6 catalytic domain, aminoluciferin luminescence. inhibition, % at 10 µM. 330,000 compounds, 1.8% hits;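 active = inhibition above about 50% at the single tested dose, limit read from the data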;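 note: plate controls were DMSO wells with enzyme for no effect and DMSO wells lacking enzyme for full effect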
SENP8 block-2 = SENP8 (human) protease inhibition; Q96LD8; recombinant SENP8, Nedd8 substrate fluorescence; inhibition, % at 20 µM; 360,000 compounds, 0.64% hits; AID 602440; in the data active = inhibition mostly above about 40%, no sharp cut-off; inactive = mostly below about 27%
Platelet DG rel = modulates dense granule release in human platelets | human platelet-rich plasma, SFLLRN dense granule ATP release, luminescence | inhibition, %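 (compounds screened at 7.5 µM in platelet-rich plasma)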 | 300,000 compounds, 0.22% hits | AID 1663;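 active = mean replicate score, as percent of positive control, at or above 50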
SENP8 conf = confirmation of human SENP8 protease inhibitors | shares compounds with SENP7 block | Recombinant SENP8, Z-RLRGG-aminoluciferin luminescence, 60 min | inhibition, % at 12.5 µM | 6,200 compounds, 40% hits | AID 488912;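 active = mean inhibition across replicates above about 50%, limit read from the data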
SENP6 confirm = human SENP6 inhibition, confirmed; AID 488915; recombinant SENP6, Z-RLRGG-aminoluciferin luminescence; inhibition, % at 12.5 µM; shares compounds with SENP7 block; 6,200 compounds, 58% hits
SENP7 confirm = human SENP7 inhibition, confirmed; shares compounds with SENP7 block; recombinant SENP7, Z-RLRGG-aminoluciferin luminescence, 40 min; inhibition, % at 12.5 µM; 6,200 compounds, 69% hits
Casp3 SENP sel = inhibits human caspase-3 in SENP selectivity test; shares compounds with SENP7 block; purified caspase-3, Z-DEVD-aminoluciferin luminescence, 60 min; inhibition, % at 12.5 µM; 6,200 compounds, 60% hits; AID 488918;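 active = mean inhibition above about 50%, limit read from the data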;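 note: plate controls were enzyme with DMSO for no effect and wells without caspase-3 for full effect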
Target sequence (P42574 28-227 limits assumed): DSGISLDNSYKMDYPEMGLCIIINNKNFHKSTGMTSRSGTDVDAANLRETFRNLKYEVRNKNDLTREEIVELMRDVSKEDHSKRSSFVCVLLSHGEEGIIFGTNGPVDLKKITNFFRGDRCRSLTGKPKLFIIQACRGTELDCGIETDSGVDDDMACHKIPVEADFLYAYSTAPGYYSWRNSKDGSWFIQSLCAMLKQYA
SENP luc ctr = luminescence interference (SENP counter-screen); shares compounds with SENP7 block; Pre-incubated SENP8/Z-RLRGG-aminoluciferin, luciferase luminescence interference; inhibition, % at 12.5 µM; 6,200 compounds, 39% hits; AID 488919;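 active = mean inhibition above about 50% when retested at one dose, limit read from the data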;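 note: plate controls were DMSO wells with completed reaction for no effect and substrate without enzyme for full effect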
The depositor's hits bear a star; i = inactive; . = not tested or not shown.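 Rule for the calls, unless noted: active = mean inhibition above about 50% in the one-dose retest (limit read from the data); inactive = the rest.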

SMILES | SENP8 block-1 | SENP1 inh | SENP7 block | SENP6 block | SENP8 block-2 | Platelet DG rel | SENP8 conf | SENP6 confirm | SENP7 confirm | Casp3 SENP sel | SENP luc ctr
Nc1cccc2c(O)cccc12 | 30 | -8 | 23 | 68* | -391 | 0 | 8 | 24 | 10 | 9 | 1
CCOC(=O)N1CCN(C(=O)c2ccc(N3C(=O)c4ccccc4C3=O)cc2)CC1 | -5 | 0 | -7 | -9 | 17 | -49 | . | . | . | . | .
COC(=O)CSc1nc(C)cc(C(F)(F)F)c1C#N | 0 | 4 | 3 | -22 | 2 | -12 | . | . | . | . | .
CCCc1noc(-c2ccc(-c3ccccc3)cc2)n1 | 50* | 1 | 68* | 41 | 16 | 6 | 26 | 40 | 55* | 50* | 30
COc1ccc(NC(=O)c2ccc(N3CCCC3=O)cc2)cc1Cl | -8 | 0 | 54* | 24 | 5 | . | -6 | -1 | 4 | 6 | 0
COc1cccc(NC(=O)c2csc3c2CCCC3)c1 | 54* | 5 | 62* | 68* | -3 | 3 | 59* | 59* | 87* | 49 | 25
Cc1nn(-c2ccccc2)c(Cl)c1/C=N/NC(=O)OC(C)(C)C | -9 | 3 | -12 | -15 | 1 | -1 | . | . | . | . | .
COc1ccc(/C=C/C(=O)c2ccoc2)cc1 | -17 | 1 | -6 | 6 | -12 | 13 | . | . | . | . | .
O=C(O)c1ccc(C(=O)Nc2cccc3ccccc23)c(C(=O)O)c1 | 33 | -6 | 57* | 67* | -311 | 3 | -3 | 5 | -2 | 7 | 8
Cc1ccc(C(=O)N2c3ccccc3CC2C)o1 (centres undefined) | 90* | 0 | 94* | 85* | 30 | 7 | 94* | 96* | 101* | 97* | 83*
c1csc(-c2nc(CN3CCSCC3)cs2)c1 | 74* | -1 | 88* | 80* | -19 | 16 | 80* | 80* | 96* | 94* | 86*
c1ccc(-c2csc(-c3ccncc3)n2)cc1 | -15 | 0 | -6 | 9 | -36 | -11 | . | . | . | . | .
N#Cc1ccc(NC(=O)c2cc(-c3cccs3)on2)cc1 | 2 | 1 | 8 | 58* | -33 | 0 | -24 | -18 | -12 | -11 | -8
O=C(Oc1ccc2c(c1)OCO2)c1cc2c(s1)CCC2 | 60* | -13 | 68* | 81* | 1 | 5 | 76* | 74* | 89* | 56* | 65*
O=C(O)c1ccc(OC2CSC2)cc1 | 40 | -1 | -1 | 52* | 22 | -3 | 55* | 54* | 26 | 13 | 38
O=C(Nc1ccc2[nH]c(=S)sc2c1)c1ccccc1 | 42 | -6 | 52* | 34 | -14 | 18 | 66* | 67* | 88* | 83* | 74*
CCOC(=O)c1sc(SCc2ccccc2)c2c1CC(C)(C)CC2=O | -4 | 3 | -1 | -9 | 10 | 0 | . | . | . | . | .
O=C(COC(=O)c1ccco1)NCc1ccc2c(c1)OCO2 | -3 | 2 | 5 | 58* | 10 | 4 | -4 | -6 | -8 | 2 | -3
CCOC(=O)N1CCN(C(=O)c2c[nH]c3ccc(S(=O)(=O)N(C)c4ccccc4C)cc3c2=O)CC1 | 8 | -2 | 1 | 15 | -203 | 2 | . | . | . | . | .
Nc1ccc2nc(-c3cccs3)[nH]c2c1 | 20 | -33 | 0 | 39 | -313 | 2 | . | . | . | . | .
O=C(Cc1ccc(Cl)cc1)c1ccc(O)cc1 | 42 | -1 | 5 | 51* | 23 | 1 | 55* | 50 | 79* | 46 | 63*
CCOC(=O)/C=C/[C@H]1CC(c2ccccc2)(c2ccccc2)CO1 | 2 | 1 | -1 | 0 | 15 | . | . | . | . | . | .
Fc1ccc(NC(=S)Nc2cccc3ccccc23)cc1F | 48 | -8 | 21 | 62* | -388 | 46 | 11 | 6 | 16 | 11 | 9
COc1cc2cc(CN(Cc3cccs3)C(=S)Nc3ccc(C)cc3)c(=O)[nH]c2cc1OC | 0 | -1 | 0 | 6 | -255 | 14 | . | . | . | . | .
CCCCc1ccc(NC(=O)CC(C)C)cc1 | 7 | -1 | 1 | 9 | -1 | -11 | . | . | . | . | .
SMILES | SENP8 block-1 | SENP1 inh | SENP7 block | SENP6 block | SENP8 block-2 | Platelet DG rel | SENP8 conf | SENP6 confirm | SENP7 confirm | Casp3 SENP sel | SENP luc ctr
OCC1CCCCN1C(=S)Nc1ccc(Cl)cc1Cl (centres undefined) | 2 | 2 | -4 | -3 | 5 | 5 | . | . | . | . | .
COc1cc(-c2oc3cc(O)cc(O)c3c(=O)c2O[C@@H]2O[C@H](COC3O[C@@H](C)[C@H](O)[C@@H](O)[C@H]3O)[C@@H](O)[C@H](O)[C@H]2O)ccc1O (some centres undefined) | -10 | 8 | -17 | -17 | 11 | . | . | . | . | . | .
O=C(c1ccc(F)cc1)c1cc2ccc(O)cc2oc1=O | 97* | -26 | 99* | 97* | -154 | 73* | 99* | 100* | 103* | 98* | 98*
O=C(Nc1ccc2c(c1)OCCO2)c1cccs1 | 46 | 0 | 72* | 76* | 28 | 17 | 51* | 50* | 85* | 81* | 68*
Cc1oc(-c2ccccc2)nc1C(=O)OCC(=O)NC(=O)NCC(C)C | 26 | -7 | 65* | -23 | -3 | 1 | 4 | 6 | 17 | 28 | 12
N#Cc1c(N)n(CCNC(=O)c2ccccc2)c2nc3ccccc3nc12 | 3 | -27 | 10 | 16 | -408 | 2 | . | . | . | . | .
Brc1ccc(-c2nnc(-c3ccccc3Br)o2)cc1 | 70* | 1 | 74* | 64* | 3 | 0 | 18 | 18 | 25 | 28 | 15
Cc1nc(C/C(=N\N)c2ccc(O)cc2O)cs1 | -11 | -9 | -3 | 6 | 19 | -12 | . | . | . | . | .
Cc1ccc(C)c(S(=O)(=O)C(C#N)c2nc3ccccc3nc2N2CCCC2)c1 (centres undefined) | 65* | -24 | 50 | 70* | 1 | 10 | -2 | 2 | -3 | -3 | -4
CCOc1ccc(NC(=O)Nc2cccs2)cc1 | 67* | 1 | 73* | 27 | 27 | 23 | -18 | 72* | 95* | 85* | 82*
O=C(Nc1ccc(OC(F)F)c(Cl)c1)c1ccccn1 | 79* | 1 | 85* | 85* | 12 | 8 | 74* | 75* | 95* | 68* | 27
Cn1cccc1C(=O)NCc1ccc(Cl)cc1 | -4 | 4 | 2 | -7 | 6 | 13 | . | . | . | . | .

High-throughput results from PubChem.
